Key:
Glutamate NMDA receptor [1] = assay: Displacement of [3H]-MK-801 from rat cortical membranes NMDA receptor by beta counting analysis in absence of spermine
Summary of the method: (§1)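 Membranes from rat frontoparietal cortex and hippocampus, prepared in 50 mM Tris acetate pH 7.0. 5 nM [3H]MK-801 was incubated with membranes (~1 mg wet tissue) for 3 h at 23 °C in 10 mM Tris acetate pH 7.0 with 10 µM glutamate and glycine, in triplicate, with or without 30 µM spermine. Compounds were tested at 3–4 concentrations. Nonspecific binding was set with 100 µM (S)-ketamine. Bound ligand was filtered and scintillation-counted. Spermine sensitivity = IC50 (with spermine)/IC50 (without).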

[2] = biological target: Glutamate NMDA receptor (Rattus norvegicus) (UniProt P35439+Q00959+Q00960+Q00961+Q62645+Q8VHN2+Q9R1M7); assay: Ratio of IC50 for displacement of [3H]-MK-801 from rat cortical membranes NMDA receptor in presence of 30 uM spermine to IC50 for displacement of [3H]-MK-801 from rat cortical membranes NMDA receptor in absence of 30 spermine; summary of the method: as §1
Glutamate NMDA receptor [3] = assay: Displacement of [3H]-MK-801 from rat cortical membranes NMDA receptor by beta counting analysis in presence of 30 uM spermine; summary of the method: as §1
Glutamate NMDA receptor [4] = assay: Displacement of [3H]-ifenprodil from rat cortical membranes NMDA receptor by beta counting analysis in absence of spermine

Structure (SMILES) | IC50 (Glutamate NMDA receptor [1]) | Ratio IC50 [2] | IC50 (Glutamate NMDA receptor [3]) | IC50 (Glutamate NMDA receptor [4])
CCN(CCN(CC)c1ccc(C(=N)N)cc1)c1ccc(C(=N)N)cc1 | 1.14 µM | 11.8 | 13.8 µM | 9.16 µM
CC(C)NC(=N)c1ccc(NC(=O)c2cccc(C(=O)Nc3ccc(C(=N)NC(C)C)cc3)n2)cc1 | 6.94 µM | 10.8 | 74.9 µM | 49.4 µM
N=C(N)c1ccc(NC(=O)c2cccc(C(=O)Nc3ccc(C(=N)N)cc3)n2)cc1 | 58.2 µM | 1.22 | 70.9 µM | > 100 µM
N=C(N)c1ccc(OC(=O)c2ccc(C(=O)Oc3ccc(C(=N)N)cc3)cc2)cc1 [BIS(4-CARBAMIMIDOYLPHENYL)TEREPHTHALATE] | 10.8 µM | 3.98 | 46.6 µM | 27 µM
N=C(N)c1ccc(NCCCNc2ccc(C(=N)N)cc2)cc1 | 10 µM | 17 | 148 µM | 77.7 µM

From ChEMBL document CHEMBL3593210, “Pentamidine analogs as inhibitors of [(3)H]MK-801 and [(3)H]ifenprodil binding to rat brain NMDA receptors” (Bioorg Med Chem, 2015)
